Test system: U2OS
Experiment: Multiplex assay against U2OS
Format: toxicity, cell-based
Conditions: human
In short: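 Compound was added to live cells that had been stained at seeding with Hoechst33342, BioTracker Green Microtubule Cytoskeleton Dye, MitoTracker Red and Annexin V Alexa Fluor 680, and imaging followed on a CQ1 microscope at 37°C and 5% CO2. CellPathfinder machine-learning gating divided cells into Hoechst high-intensity objects or normal cells, normal cells into healthy, pyknosed or fragmented nuclei, and pyknosed cells into mitotic or apoptotic. Tubulin, mitochondrial-mass and membrane-permeability phenotypes are per cents of healthy-nucleus cells.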

[1] = 12 h, 1 µM, compound concentration 1 uM, replicate 1
[2] = 12 h, 1 µM, compound concentration 1 uM, replicate 2
[3] = 12 h, 10 µM, compound concentration 10 uM, replicate 1
[4] = 12 h, 10 µM, compound concentration 10 uM, replicate 2
[5] = 24 h, 1 µM, compound concentration 1 uM, replicate 1
[6] = 24 h, 1 µM, compound concentration 1 uM, replicate 2
[7] = 24 h, 10 µM, compound concentration 10 uM, replicate 1
[8] = 24 h, 10 µM, compound concentration 10 uM, replicate 2
[9] = 48 h, 1 µM, compound concentration 1 uM, replicate 1
[10] = 48 h, 1 µM, compound concentration 1 uM, replicate 2
[11] = 48 h, 10 µM, compound concentration 10 uM, replicate 1
[12] = 48 h, 10 µM, compound concentration 10 uM, replicate 2

Compound: Cn1cc(C(=O)OCC2CCN(CCNS(C)(=O)=O)CC2)c2ccccc21
- Population Apoptotic (%) [1]: 73%
- Population Fragmented Nuclei (%) [1]: 27%
- Population Healthy Nuclei (%) [1]: 63%
- Population Hoechst High Intensity Objects (%) [1]: 3%
- Population Membrane Permeable-Phenotype (%) [1]: 7%
- Population Mitochondria Different-Phenotype (%) [1]: 4%
- Population Mitotic Cells (%) [1]: 26%
- Population Normal (%) [1]: 96%
- Population Pyknosed Nuclei (%) [1]: 8%
- Population Tubulin-Different-Phenotype (%) [1]: 5%
- Total Cell Count [1]: 226
- Population Apoptotic (%) [2]: 77%
- Population Fragmented Nuclei (%) [2]: 20%
- Population Healthy Nuclei (%) [2]: 71%
- Population Hoechst High Intensity Objects (%) [2]: 0%
- Population Membrane Permeable-Phenotype (%) [2]: 13%
- Population Mitochondria Different-Phenotype (%) [2]: 5%
- Population Mitotic Cells (%) [2]: 22%
- Population Normal (%) [2]: 100%
- Population Tubulin-Different-Phenotype (%) [2]: 6%
- Total Cell Count [2]: 110
- Population Apoptotic (%) [3]: 53%
- Population Fragmented Nuclei (%) [3]: 36%
- Population Healthy Nuclei (%) [3]: 58%
- Population Hoechst High Intensity Objects (%) [3]: 0%
- Population Membrane Permeable-Phenotype (%) [3]: 10%
- Population Mitochondria Different-Phenotype (%) [3]: 5%
- Population Mitotic Cells (%) [3]: 46%
- Population Normal (%) [3]: 99%
- Population Pyknosed Nuclei (%) [3]: 5%
- Population Tubulin-Different-Phenotype (%) [3]: 5%
- Total Cell Count [3]: 252
- Population Apoptotic (%) [4]: 57%
- Population Fragmented Nuclei (%) [4]: 18%
- Population Healthy Nuclei (%) [4]: 76%
- Population Hoechst High Intensity Objects (%) [4]: 1%
- Population Membrane Permeable-Phenotype (%) [4]: 17%
- Population Mitochondria Different-Phenotype (%) [4]: 13%
- Population Mitotic Cells (%) [4]: 42%
- Population Normal (%) [4]: 98%
- Population Tubulin-Different-Phenotype (%) [4]: 9%
- Total Cell Count [4]: 137
- Population Apoptotic (%) [5]: 95%
- Population Fragmented Nuclei (%) [5]: 26%
- Population Healthy Nuclei (%) [5]: 65%
- Population Hoechst High Intensity Objects (%) [5]: 2%
- Population Membrane Permeable-Phenotype (%) [5]: 4%
- Population Mitochondria Different-Phenotype (%) [5]: 2%
- Population Mitotic Cells (%) [5]: 4%
- Population Normal (%) [5]: 97%
- Population Pyknosed Nuclei (%) [5]: 8%
- Population Tubulin-Different-Phenotype (%) [5]: 3%
- Total Cell Count [5]: 263
- Population Apoptotic (%) [6]: 100%
- Population Fragmented Nuclei (%) [6]: 17%
- Population Healthy Nuclei (%) [6]: 78%
- Population Hoechst High Intensity Objects (%) [6]: 0%
- Population Membrane Permeable-Phenotype (%) [6]: 10%
- Population Mitochondria Different-Phenotype (%) [6]: 5%
- Population Mitotic Cells (%) [6]: 0%
- Population Normal (%) [6]: 100%
- Population Pyknosed Nuclei (%) [6]: 4%
- Population Tubulin-Different-Phenotype (%) [6]: 6%
- Total Cell Count [6]: 144
- Population Apoptotic (%) [7]: 92%
- Population Fragmented Nuclei (%) [7]: 33%
- Population Healthy Nuclei (%) [7]: 61%
- Population Hoechst High Intensity Objects (%) [7]: 2%
- Population Membrane Permeable-Phenotype (%) [7]: 11%
- Population Mitochondria Different-Phenotype (%) [7]: 5%
- Population Mitotic Cells (%) [7]: 7%
- Population Normal (%) [7]: 97%
- Population Pyknosed Nuclei (%) [7]: 4%
- Population Tubulin-Different-Phenotype (%) [7]: 4%
- Total Cell Count [7]: 281
- Population Apoptotic (%) [8]: 64%
- Population Fragmented Nuclei (%) [8]: 16%
- Population Healthy Nuclei (%) [8]: 73%
- Population Hoechst High Intensity Objects (%) [8]: 1%
- Population Membrane Permeable-Phenotype (%) [8]: 12%
- Population Mitochondria Different-Phenotype (%) [8]: 8%
- Population Mitotic Cells (%) [8]: 35%
- Population Normal (%) [8]: 98%
- Population Pyknosed Nuclei (%) [8]: 9%
- Population Tubulin-Different-Phenotype (%) [8]: 8%
- Total Cell Count [8]: 150
- Population Apoptotic (%) [9]: 91%
- Population Fragmented Nuclei (%) [9]: 20%
- Population Healthy Nuclei (%) [9]: 69%
- Population Hoechst High Intensity Objects (%) [9]: 1%
- Population Membrane Permeable-Phenotype (%) [9]: 8%
- Population Mitochondria Different-Phenotype (%) [9]: 3%
- Population Mitotic Cells (%) [9]: 8%
- Population Normal (%) [9]: 98%
- Population Pyknosed Nuclei (%) [9]: 9%
- Population Tubulin-Different-Phenotype (%) [9]: 5%
- Total Cell Count [9]: 372
- Population Apoptotic (%) [10]: 57%
- Population Fragmented Nuclei (%) [10]: 13%
- Population Healthy Nuclei (%) [10]: 75%
- Population Hoechst High Intensity Objects (%) [10]: 2%
- Population Membrane Permeable-Phenotype (%) [10]: 6%
- Population Mitochondria Different-Phenotype (%) [10]: 5%
- Population Mitotic Cells (%) [10]: 42%
- Population Normal (%) [10]: 97%
- Population Pyknosed Nuclei (%) [10]: 10%
- Population Tubulin-Different-Phenotype (%) [10]: 4%
- Total Cell Count [10]: 182
- Population Apoptotic (%) [11]: 88%
- Population Fragmented Nuclei (%) [11]: 30%
- Population Healthy Nuclei (%) [11]: 58%
- Population Hoechst High Intensity Objects (%) [11]: 1%
- Population Membrane Permeable-Phenotype (%) [11]: 9%
- Population Mitochondria Different-Phenotype (%) [11]: 4%
- Population Mitotic Cells (%) [11]: 11%
- Population Normal (%) [11]: 98%
- Population Pyknosed Nuclei (%) [11]: 10%
- Population Tubulin-Different-Phenotype (%) [11]: 7%
- Total Cell Count [11]: 341
- Population Apoptotic (%) [12]: 75%
- Population Fragmented Nuclei (%) [12]: 9%
- Population Healthy Nuclei (%) [12]: 79%
- Population Hoechst High Intensity Objects (%) [12]: 3%
- Population Membrane Permeable-Phenotype (%) [12]: 13%
- Population Mitochondria Different-Phenotype (%) [12]: 6%
- Population Mitotic Cells (%) [12]: 25%
- Population Normal (%) [12]: 97%
- Population Tubulin-Different-Phenotype (%) [12]: 5%
- Total Cell Count [12]: 200

— ChEMBL document CHEMBL5058577, “EUbOPEN Chemogenomics Library 2 (Multiplex)” (2022)
